Reference: ChEMBL document CHEMBL4118197, “The discovery and preclinical evaluation of BMS-707035, a potent HIV-1 integrase strand transfer inhibitor” (Bioorg Med Chem Lett, 2018)

Assays:
[1] = Clearance in Sprague-Dawley rat at 1 mg/kg, iv after 4 hrs; type: ADME, organism-based; details: in vivo
Method in brief: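 Male Sprague-Dawley rats given 1 mpk IV in PEG400/ethanol (90:10); blood sampled at 5 and 30 min and 1, 2 and 4 h post-dose; clearance from plasma profile.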

[2] = Aqueous solubility of the compound; type: physicochemical
Method in brief: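 Aqueous solubility measured at pH 2.3, 6.1, 7.3 and 8.5, in µg/mL.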

[3] = target: Human immunodeficiency virus type 1 integrase (Human immunodeficiency virus 1, UniProt Q7ZJM1); test: Inhibition of HIV1 integrase strand transfer activity
Sequence of Human immunodeficiency virus type 1 integrase (Q7ZJM1 whole entry): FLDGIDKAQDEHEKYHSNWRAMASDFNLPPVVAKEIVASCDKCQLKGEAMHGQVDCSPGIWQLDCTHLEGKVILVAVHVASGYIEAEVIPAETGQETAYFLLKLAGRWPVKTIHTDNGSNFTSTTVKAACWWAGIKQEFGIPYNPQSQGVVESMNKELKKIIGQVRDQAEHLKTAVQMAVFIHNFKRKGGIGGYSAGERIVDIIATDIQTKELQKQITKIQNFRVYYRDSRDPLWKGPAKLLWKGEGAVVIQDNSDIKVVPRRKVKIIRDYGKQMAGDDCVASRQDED

| SMILES | clearance [1] [mL/min/kg] | solubility [2] [µg/mL] | IC50 [3] [nM] |
| --- | --- | --- | --- |
| Cc1cc(CNC(=O)c2nc3n(c(=O)c2O)CCCC32CCCC2)ccc1F | 17 | ≤ 5 | 2 |
| O=C(NCc1ccc(F)cc1)c1nc2n(c(=O)c1O)CCCC21CCCC1 | 18 | ≤ 5 | 3 |
